Experimental data from article PMC2781304 (Biochemistry, 2009).
Values joined by “and” are separate entries in the source; they are usually repeats but may differ in a detail not shown here. Equal entries are not always repeated. Where two headings read alike, the source gives them in different places. Where no end group is shown, it is not given here.

Columns and labels:
soluble receptor = details: cited from earlier work
[1] = ref 66; cited from earlier work
insulin receptor = details: cited from earlier work
HepG2 cells = details: ref 31; cited from earlier work
IM-9 cell receptors [2] = details: cited from earlier work
rat adipocytes = details: cited from earlier work
[3] = actual data were not shown; cited from earlier work
[4] = target: T1, human insulin receptor on IM9 cells (Homo sapiens, UniProt P06213); experiment: Association kinetics of 125I-labeled insulins on IM9 cells; assay type: binding; details: 125I-labeled ligand, 15 °C
[5] = tested on: NIH 3T3 fibroblasts overexpressing the wild-type human insulin receptor; experiment: [3H]thymidine incorporation; assay type: cell-based, mouse; details: for relative mitogenic potency over relative metabolic potency: thymidine incorporation versus lipogenesis in rat adipocytes
IM-9 cell receptors [6] = details: ref 19; cited from earlier work
rat fat pad = details: relative to that of bovine insulin; cited from earlier work
isolated rat adipocytes = details: ref 16-18; cited from earlier work
deoxyglucose transport = details: ref 19; cited from earlier work
primary rat adipocytes = experiment: Insulin-stimulated lipogenesis; assay type: cell-based; details: for maximal lipogenesis: compared with human insulin; for metabolic potency relative to human insulin: lipogenesis in primary rat adipocytes
In short: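 Adipocytes from male Sprague-Dawley rat epididymal fat pads, collagenase-digested (1 mg/mL, 45 min, 37 °C) in KRH with 3.5% BSA, 0.2 uM adenosine and 2 mM glucose. […] Lipid-extracted label counted, background (tracer without hormone) subtracted. Triplicates, three experiments, four-parameter logistic fit for ED50.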

[7] = tested on: soluble IR ectodomain (sIR); experiment: Homologous competition for soluble IR ectodomain, PEG precipitation; assay type: binding; details: 15 pM tracer, 16 h at 4 °C; % of human insulin
rat liver cells = details: ref 20; cited from earlier work
[8] = tested on: receptors on the human placental membrane; details: ref 62; cited from earlier work
[9] = target: T1, human insulin receptor on IM9 cells; experiment: Dissociation kinetics of 125I-labeled insulins from IM9 cells; assay type: binding; details: prebound 6 h at 15 °C, 40-fold dilution

T1 sequence (P06213 28-1370 isoform P06213-2 limits assumed): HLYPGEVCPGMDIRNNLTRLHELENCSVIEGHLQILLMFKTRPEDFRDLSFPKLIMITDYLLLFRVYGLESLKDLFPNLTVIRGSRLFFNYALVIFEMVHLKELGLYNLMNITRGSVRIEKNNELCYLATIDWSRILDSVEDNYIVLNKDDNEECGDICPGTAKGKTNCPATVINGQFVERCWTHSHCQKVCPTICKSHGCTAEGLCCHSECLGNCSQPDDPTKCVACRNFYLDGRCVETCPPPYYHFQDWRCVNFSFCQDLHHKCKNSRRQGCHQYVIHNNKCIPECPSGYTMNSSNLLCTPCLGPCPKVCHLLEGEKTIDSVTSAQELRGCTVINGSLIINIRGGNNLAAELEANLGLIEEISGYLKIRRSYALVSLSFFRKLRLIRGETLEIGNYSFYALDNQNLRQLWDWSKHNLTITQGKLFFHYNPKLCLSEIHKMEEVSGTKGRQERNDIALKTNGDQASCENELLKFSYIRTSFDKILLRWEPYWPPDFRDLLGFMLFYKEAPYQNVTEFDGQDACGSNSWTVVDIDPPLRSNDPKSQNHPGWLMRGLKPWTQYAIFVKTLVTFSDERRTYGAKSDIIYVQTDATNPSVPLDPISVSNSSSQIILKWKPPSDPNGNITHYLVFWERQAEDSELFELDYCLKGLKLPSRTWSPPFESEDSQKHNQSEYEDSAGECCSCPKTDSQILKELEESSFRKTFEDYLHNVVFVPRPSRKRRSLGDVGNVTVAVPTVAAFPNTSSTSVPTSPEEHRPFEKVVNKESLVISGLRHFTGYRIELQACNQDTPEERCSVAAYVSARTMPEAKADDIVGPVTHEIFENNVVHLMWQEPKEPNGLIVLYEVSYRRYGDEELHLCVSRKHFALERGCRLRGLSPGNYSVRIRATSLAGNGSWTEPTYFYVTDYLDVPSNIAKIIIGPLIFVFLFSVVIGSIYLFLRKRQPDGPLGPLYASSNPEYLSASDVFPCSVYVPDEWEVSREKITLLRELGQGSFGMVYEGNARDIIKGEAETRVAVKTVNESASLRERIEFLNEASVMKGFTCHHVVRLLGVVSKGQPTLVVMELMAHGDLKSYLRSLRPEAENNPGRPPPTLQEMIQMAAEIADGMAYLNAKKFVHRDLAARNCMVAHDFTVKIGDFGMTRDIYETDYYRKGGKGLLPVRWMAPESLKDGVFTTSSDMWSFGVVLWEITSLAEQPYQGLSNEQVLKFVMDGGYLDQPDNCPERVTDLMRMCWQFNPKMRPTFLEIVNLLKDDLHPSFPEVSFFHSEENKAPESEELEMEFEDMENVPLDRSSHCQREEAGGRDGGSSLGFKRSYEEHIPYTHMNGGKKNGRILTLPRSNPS
T1 sequence (P06213 763-1382 partner limits assumed): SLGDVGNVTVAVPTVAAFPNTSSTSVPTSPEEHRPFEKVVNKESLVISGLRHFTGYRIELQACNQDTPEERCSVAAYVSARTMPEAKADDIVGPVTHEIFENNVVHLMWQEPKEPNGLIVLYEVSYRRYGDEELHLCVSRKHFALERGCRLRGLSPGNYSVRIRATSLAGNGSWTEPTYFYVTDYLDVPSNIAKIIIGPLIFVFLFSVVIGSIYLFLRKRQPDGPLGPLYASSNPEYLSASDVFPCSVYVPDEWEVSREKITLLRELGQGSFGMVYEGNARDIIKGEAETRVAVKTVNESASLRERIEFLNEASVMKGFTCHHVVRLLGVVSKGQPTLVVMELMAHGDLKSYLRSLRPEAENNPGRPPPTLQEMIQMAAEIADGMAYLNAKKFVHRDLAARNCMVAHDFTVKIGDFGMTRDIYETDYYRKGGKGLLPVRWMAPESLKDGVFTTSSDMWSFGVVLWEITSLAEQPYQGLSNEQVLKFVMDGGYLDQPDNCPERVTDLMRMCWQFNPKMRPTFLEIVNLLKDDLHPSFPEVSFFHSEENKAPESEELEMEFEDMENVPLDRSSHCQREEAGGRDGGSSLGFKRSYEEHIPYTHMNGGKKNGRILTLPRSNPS

B17 to Val: human insulin with B17 substitution to Val (literature) [reference compound]
reduction of affinity, substitutions at B17 (soluble receptor; solubilized receptor): 2.5 fold

insulin Wakayama: insulin with a ValA3 to Leu mutation found in a diabetic patient
potency [1]: 0.2%

HisB10Asp: human insulin analogue, His to Asp at B10
enhancement of the affinity and activity of human insulin (insulin receptor; ref 31, 46): 3−5 fold

HisA8 human insulin: human insulin with the ThrA8 to His mutation (literature)
affinity relative to human insulin in HepG2 cells (HepG2 cells): 327%
affinity relative to human insulin in IM-9 lymphocytes (IM-9 cell receptors [2]; ref 47, 56): 300%

hagfish insulin: insulin from the Atlantic hagfish (Myxine glutinosa), gift from S. Falkmer (Insulin B chain RTTGHLCGKDLVNALYIACGVRGFFYDPTKM; Insulin A chain GIVEQCCHKRCSIYDLENYCN; ends and bridges not checked; cysteine pairing not given here; UniProt P01342 27-57; P01342 95-115, looked up)
biological activity in stimulating lipogenesis in rat adipocytes (rat adipocytes; ref 16): 3.8%
biological activity in stimulating lipogenesis in rat adipocytes (rat adipocytes; ref 51): 4.6%
biological potency in stimulating lipogenesis (rat adipocytes; same cells, relative to porcine insulin): 3−5%
mitogenic:metabolic potency ratio [3]: 1.0
incubation time to reach apparent steady state of binding [4]: 4 h
mitogenic potency relative to human insulin ([5]; thymidine incorporation): 32%
relative mitogenic potency over relative metabolic potency [5]: 3.8
maximal stimulation ([5]; thymidine incorporation, difference not statistically significant): 75 % of that of human insulin
maximal acceleration of dissociation of 125I-labeled porcine insulin (IM-9 cell receptors [6]): same maximal acceleration
potency to accelerate the dissociation of 125I-labeled porcine insulin (IM-9 cell receptors [6]): 5 % of unlabeled porcine insulin
biological activity in rat fat pad (rat fat pad): 7%
affinity for isolated rat adipocytes, % of that of porcine insulin (isolated rat adipocytes): 23%
biological activity for deoxyglucose transport (deoxyglucose transport): 5−10%
maximal lipogenesis (primary rat adipocytes): same maximal lipogenesis as human insulin
metabolic potency relative to human insulin (primary rat adipocytes): 8.4% and 8%
relative affinity for the purified soluble human receptor ectodomain [7]: 22%
potency in rat liver cells (rat liver cells): 3%

IleA10 with Ser: insulin with substitution of IleA10 with Ser as in IGF-I and IGF-II (literature) [reference compound]
loss of affinity (insulin receptor; ref 64): 5 fold

B21 to Ala: human insulin with mutation of B21 to Ala (literature)
decrease in the level of binding to receptors on the human placental membrane [8]: ~2 fold
affinity in IM-9 cells (IM-9 cell receptors [2]; ref 26): 226%

lamprey insulin: insulin purified from the islet organ of the river lamprey L. fluviatilis (Insulin B chain SALTGAGGTHLCGSHLVEALYVVCGDRGFFYTPSKT; Insulin A chain GIVEQCCHRKCSIYDMENYCN; ends and bridges not checked; cysteine pairing not given here; UniProt P68988 1-36; P68988 37-57, looked up)
incubation time to reach apparent steady state of binding [4]: 6 h
mitogenic potency relative to human insulin ([5]; thymidine incorporation): 54%
relative mitogenic potency over relative metabolic potency [5]: 5.8
maximal response ([5]; thymidine incorporation, 10% FBS as maximal response): same maximal response as serum or human insulin
dissociation of 125I-labeled ligand by dilution alone [9]: much slower
relative affinity for the soluble receptor based on IC50 (soluble receptor; ref 9): 130%
maximal lipogenesis (primary rat adipocytes): same maximal lipogenesis as human insulin
metabolic potency relative to human insulin (primary rat adipocytes): 9.4% and 9%
